Tests used:
hpol ι = target: T1, hpol ι (Homo sapiens, UniProt Q9UNA4); test: Gel-based pol extension assay, hpol ι; format: biochemical; conditions: relative to hpol η / hRev1
T1 sequence (Q9UNA4 1-446): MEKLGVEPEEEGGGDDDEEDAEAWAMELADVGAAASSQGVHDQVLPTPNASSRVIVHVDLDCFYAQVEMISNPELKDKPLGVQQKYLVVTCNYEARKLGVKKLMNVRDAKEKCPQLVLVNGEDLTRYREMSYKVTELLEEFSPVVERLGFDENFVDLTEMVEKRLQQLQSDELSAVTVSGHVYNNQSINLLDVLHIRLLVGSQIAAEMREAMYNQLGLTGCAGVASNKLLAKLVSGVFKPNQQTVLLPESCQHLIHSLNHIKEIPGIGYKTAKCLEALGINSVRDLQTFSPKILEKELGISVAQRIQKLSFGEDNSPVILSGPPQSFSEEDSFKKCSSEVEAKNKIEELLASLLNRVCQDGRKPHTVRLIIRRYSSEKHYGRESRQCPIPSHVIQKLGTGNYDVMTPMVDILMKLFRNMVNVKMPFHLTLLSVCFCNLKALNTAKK
Method in brief: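 Gel extension assay with hpol ι core (residues 1–446) or hpol κ core (residues 19–526). Enzyme 2 nM preincubated 5 min with increasing test compound in 50 mM HEPES pH 7.5, 50 mM NaCl, 1 mM DTT, 0.1 mg/mL BSA, 10% glycerol. Started at 37 °C with 200 nM FAM-labeled 13/18-mer primer–template, 10 μM each dNTP, 5 mM MgCl₂. Quench: 20 mM EDTA/95% formamide, 95 °C. Triplicate; IC50 mean ± SD.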

TbPol I = TbPol I (Mycobacterium tuberculosis, UniProt P9WNU5); test: Fluorescence-based pol activity assay, Tb Pol I; format: biochemical; conditions: 20 μM PNR-7-02; mean (±SD)
hpol β = hpol β (Homo sapiens, UniProt P06746); test: Fluorescence-based pol activity assay, hpol β; format: biochemical; conditions: 20 μM PNR-7-02
hpol λ = target: T2, hpol λ (Homo sapiens, UniProt Q9UGP5); test: Fluorescence-based pol activity assay, hpol λ; format: biochemical
T2 sequence (Q9UGP5 251-575 limits assumed): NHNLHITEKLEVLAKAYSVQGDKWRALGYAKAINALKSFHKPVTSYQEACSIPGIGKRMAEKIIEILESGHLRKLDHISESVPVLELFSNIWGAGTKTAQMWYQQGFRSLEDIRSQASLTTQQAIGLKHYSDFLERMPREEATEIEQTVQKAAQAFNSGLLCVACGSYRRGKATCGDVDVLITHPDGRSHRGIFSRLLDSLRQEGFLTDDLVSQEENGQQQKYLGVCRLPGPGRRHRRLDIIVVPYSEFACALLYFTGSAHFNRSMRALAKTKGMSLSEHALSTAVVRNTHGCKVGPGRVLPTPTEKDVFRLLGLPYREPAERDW

[1] = target: T3, hpol η binding to primer–template DNA (Homo sapiens, UniProt Q9Y253); test: Fluorescence anisotropy DNA binding assay; conditions: 1–12 μM inhibitor, also above the IC50
T3 sequence (Q9Y253 1-437): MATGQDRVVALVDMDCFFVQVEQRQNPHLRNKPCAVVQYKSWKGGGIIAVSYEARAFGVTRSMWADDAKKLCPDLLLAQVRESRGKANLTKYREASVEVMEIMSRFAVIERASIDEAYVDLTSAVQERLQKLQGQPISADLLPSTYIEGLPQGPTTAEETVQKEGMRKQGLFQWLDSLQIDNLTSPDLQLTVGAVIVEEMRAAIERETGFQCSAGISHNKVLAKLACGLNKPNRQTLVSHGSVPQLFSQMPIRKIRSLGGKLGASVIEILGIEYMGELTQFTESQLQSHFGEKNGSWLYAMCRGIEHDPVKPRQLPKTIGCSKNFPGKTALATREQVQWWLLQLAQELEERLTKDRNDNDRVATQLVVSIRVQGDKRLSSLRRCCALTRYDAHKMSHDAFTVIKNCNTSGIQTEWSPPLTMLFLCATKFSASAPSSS

hpol η [2] = target: T4, hpol η (Homo sapiens, UniProt Q9Y253); test: Steady-state kinetic analysis of hpol η activity; format: biochemical
T4 sequence (Q9Y253 1-437): T3 sequence (Q9Y253 1-437)

hpol η [3] = target: T4, hpol η; test: HPG labeling / MS protein footprinting of hpol η; format: binding; conditions: 20 and 100 μM PNR-7-02
Method in brief: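 Protein footprinting: hpol η (10 μM) preincubated 10 min at 37 °C with 20 μM (1:2) or 100 μM (1:10) test compound in 50 mM HEPES pH 7.8, 10 mM MgCl₂, 10% DMSO. Then 500 μM HPG for 60 min at 37 °C in the dark; quenched with 200 mM arginine. SDS-PAGE, then MS. Modified arginine taken as fraction of total per residue, normalized to the HPG-alone sample.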

[4] = test system: γH2AX in hpol η-proficient HAP-1 cells; test: γH2AX immunoblotting, hpol η-proficient HAP-1 cells; format: cell-based, human; conditions: PNR-7-02 alone
Method in brief: (§1)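 HAP-1 cells treated with DMSO or 0.5 μM CDDP combined with 0.1 or 1 μM test compound. Pellets lysed at 4 °C in HEPES pH 7.5/Triton X-100 buffer with phosphatase and protease inhibitors. 30–40 μg protein run on 4–20% SDS-PAGE, transferred to nitrocellulose. Probed with anti-γH2AX (S139) 1:1500 and HRP anti-rabbit 1:4000; β-actin loading control; chemiluminescence. Bands normalized to β-actin, relative to DMSO; three biological replicates; t test.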

[5] = test system: γH2AX in hpol η-deficient HAP-1 cells; test: γH2AX immunoblotting, hpol η-deficient HAP-1 cells; format: cell-based, human
Method in brief: as §1

Chain of TbPol I (P9WNU5 whole entry): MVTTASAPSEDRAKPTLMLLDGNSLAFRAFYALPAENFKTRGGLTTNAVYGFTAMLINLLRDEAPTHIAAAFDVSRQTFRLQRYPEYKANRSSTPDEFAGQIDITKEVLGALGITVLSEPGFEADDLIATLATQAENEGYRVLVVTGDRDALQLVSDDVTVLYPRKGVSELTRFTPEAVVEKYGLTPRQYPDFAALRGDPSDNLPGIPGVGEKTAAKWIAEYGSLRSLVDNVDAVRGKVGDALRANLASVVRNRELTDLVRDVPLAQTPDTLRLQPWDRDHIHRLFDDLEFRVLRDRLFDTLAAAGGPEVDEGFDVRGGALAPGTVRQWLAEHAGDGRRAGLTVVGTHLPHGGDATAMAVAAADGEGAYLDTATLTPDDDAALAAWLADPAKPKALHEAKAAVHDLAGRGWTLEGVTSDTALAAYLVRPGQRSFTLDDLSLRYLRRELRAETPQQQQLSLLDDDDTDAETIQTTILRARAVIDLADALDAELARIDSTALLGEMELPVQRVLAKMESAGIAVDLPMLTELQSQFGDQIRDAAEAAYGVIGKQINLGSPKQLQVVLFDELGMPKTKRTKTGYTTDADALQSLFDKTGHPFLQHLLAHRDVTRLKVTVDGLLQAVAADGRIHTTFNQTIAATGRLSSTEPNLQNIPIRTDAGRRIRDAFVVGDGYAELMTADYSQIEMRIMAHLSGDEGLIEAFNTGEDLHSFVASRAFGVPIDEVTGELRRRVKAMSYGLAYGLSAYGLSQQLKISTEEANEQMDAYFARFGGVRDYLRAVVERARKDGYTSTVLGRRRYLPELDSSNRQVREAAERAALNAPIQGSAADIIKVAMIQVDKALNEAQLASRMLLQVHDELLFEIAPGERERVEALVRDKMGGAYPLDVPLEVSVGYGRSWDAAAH

For `O=C1NC(=S)NC(=O)C1=Cc1cn(Cc2ccc3ccccc3c2)c2ccc(Cl)cc12` [PNR-7-02, 5-((5-chloro-1-(naphthalen-2-ylmethyl)-1H-indol-3-yl)methylene)-2-thioxodihydropyrimidine-4,6-(1H,5H)-dione], the “Increase in IC50 against hpol η (so in the source); first of 'hpols η and κ')” value (hpol ι) was about 3 fold, the “Pol activity relative to DMSO control, TbPol I” value (TbPol I) was 93 (±2) % and the “Effect on hpol β” value (hpol β) was “no effect”. For the same compound, the “Pol activity relative to DMSO control, hpol β” value (hpol β; mean (±SD)) was 103 (±8) %, the “Effect on catalysis by hpol λ” value (hpol λ; 20 μM PNR-7-02) was “strongly inhibited” and the “Pol activity relative to DMSO control, hpol λ” value (hpol λ; 20 μM PNR-7-02, mean (±SD)) was 5.9 (±2.1) %. For the same compound, the IC50 (hpol λ; read-out: IC50, hpol λ, best-fit value and 95% confidence interval, three replicates) was 8 µM, the “Change in Kd,DNA for hpol η binding to DNA” value [1] was “less than 20%” and the “Effect on KM,dTTP of hpol η” value (hpol η [2]; 0–9 μM PNR-7-02) was “nonlinear increase”. For the same compound, the “Effect on kcat of hpol η” value (hpol η [2]; PNR-7-02 near or below the IC50) was “no change”, the “HPG modification of Arg351 of hpol η” value (hpol η [3]) was “completely abrogated” and the μH2AX formation [4] was “did not change”. The “μH2AX, combination treatment versus CDDP alone” value ([5]; CDDP + PNR-7-02) was “did not increase” and the μH2AX formation ([5]; PNR-7-02 alone) was “did not change”.

Reference: publication PMC7312786 (Biochemistry, 2018)
